Drawing on ChEMBL document CHEMBL1125147, “Nonsteroidal cardiotonics. 3. New 4,5-dihydro-6-(1H-indol-5-yl)pyridazin-3(2H)-ones and related compounds with positive inotropic activities” (1990), this text covers ED1.5 and Max for 15 molecules.

In test [1] the test system is Rattus norvegicus. As to the kind of experiment: Effective dose required to produce an increase in dP/dt by 1500 mmHg/s from that of the control in the anesthetized rats. It is filed as functional. The essentials:
(§1)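 Male SPF Sprague–Dawley rats (350–450 g), thiabutarbital sodium 80–100 mg/kg ip, tracheotomized. LV pressure measured by a Millar microtip catheter passed via the right carotid artery. Compounds given as jugular iv bolus (0.5 mL/kg) in increasing doses every 10 min. Readings taken 10 min post-dose as steady state. ED1.5 (dP/dt +1500 mmHg/s at LVP 50 mmHg) from log-linear regression, log means. Max = peak rise in dP/dt and the dose giving it.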

Test [2] deals with Felis catus. As to the kind of experiment: Maximum increase in dP/dt from that of the control in the anesthetized cats at dose 10.0 mg/kg.
Test [3] relates to Felis catus. In words: Effective dose required to produce an increase in dP/dt by 1500 mmHg/s from that of the control in the anesthetized cats. It is filed as functional. The essentials: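 Cats of both sexes, pentobarbitone 45 mg/kg ip plus 0.1 mg/kg min infusion, pump-ventilated, open chest. Dextran 10 mL/kg iv and desacetylmetipranolol 0.3 mg/kg iv for β-blockade failure. LV pressure by Millar tip catheter via the auricle. Increasing iv bolus doses every 10 min, read at 10 min. ED1.5 (dP/dt +1500 mmHg/s at LVP 50 mmHg) by log-linear regression, log means.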

For test [4], the system named is Rattus norvegicus. As to the kind of experiment: Maximum increase in dP/dt from that of the control in the anesthetized rats at dose 10.0 mg/kg. The test is classed as functional. A digest of the protocol:
as §1

Each structure is given as a SMILES string.

In test [1], `O=C1CCC(c2ccc3[nH]c(-c4cscn4)cc3c2)=NN1` showed an ED1.5 of 0.26 mg/kg. Still for that read-out and setting: for `Cc1c(-c2ccncc2)[nH]c2ccc(C3=NNC(=O)CC3C)cc12` (stereo not given) the value was 0.02 mg/kg; for `O=C1CCC(c2ccc3[nH]c(-c4cccnc4)cc3c2)=NN1`, 2.5 mg/kg. In test [1], `Cc1c(-c2ccncc2)[nH]c2ccc(C3=NNC(=O)CC3)cc12` registered an ED1.5 of 0.08 mg/kg. On to `COc1ccc(-c2nc3cc(C4=NNC(=O)CC4C)ccc3[nH]2)cc1` (stereo not given) [PIMOBENDAN], for which, in test [2], the Max came to 2.9 mHg/s. Moreover, the ED1.5 stood at 0.6 mg/kg in test [3] and 1.31 mg/kg in test [1]. Consider `CCc1c(-c2ccncc2)[nH]c2ccc(C3=NNC(=O)CC3)cc12`, for which the ED1.5 in test [1] was found to be 1.1 mg/kg.

As for `Oc1cnc(-c2ccc3[nH]c(-c4ccncc4)cc3c2)cn1`, the ED1.5 in test [1] was 0.15 mg/kg.

For the molecule `O=C1COC(c2ccc3[nH]c(-c4ccncc4)cc3c2)=NN1`, the ED1.5 in test [1] was found to be 0.7 mg/kg. On to `CC1(C)C(=O)NN=C1c1ccc2[nH]c(-c3ccncc3)cc2c1`, for which, in test [1], the ED1.5 worked out at 0.25 mg/kg. In turn, `Cc1[nH]c(=O)c(C#N)cc1-c1ccncc1` [MILRINONE] showed a Max in test [4] of 3.4 mHg/s. The ED1.5 in test [3] is 0.04 mg/kg; in test [1], 0.15 mg/kg.

Molecule `O=C1CCC(c2ccc3[nH]c(-c4ccncc4)cc3c2)=NN1` returned an ED1.5 in test [1] of 0.04 mg/kg. For the molecule `CC1CC(=O)NN=C1c1ccc2[nH]c(-c3ccncc3)cc2c1` (stereo not given), the ED1.5 was determined as 0.007 mg/kg in test [3] and 0.02 mg/kg in test [1]. With `O=C1CCC(c2ccc3[nH]c(-c4ccccc4O)cc3c2)=NN1`, in test [1], the ED1.5 was determined as 1.04 mg/kg.

For the molecule `O=C1CCC(c2ccc3[nH]c(-c4ccnnc4)cc3c2)=NN1`, in test [1], the ED1.5 is 0.02 mg/kg. In test [1], `CCOC(=O)c1cc2cc(C3=NNC(=O)CC3)ccc2[nH]1` had an ED1.5 of 1.5 mg/kg.
